M4 ag – human M4 muscarinic receptor agonists, primary screen, CHO-K1 cells, Fluo-8 calcium fluorescence | Muscarinic acetylcholine receptor M4 (Homo sapiens), P08173 | CHO-K1 hM4/Gqi5; vehicle 0%, full acetylcholine response 100% | activation, % at 3 µM | 360,000 compounds, 0.14% hits | AID 624127, 2012;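 active means activation above the run mean over all test wells plus 3 SD, cut at about 32% in these data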;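 further: peak over basal fluorescence ratio per well then scaled between controls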
M5 ag – human M5 muscarinic receptor agonists, primary screen, CHO-K1 cells, Fluo-8 calcium fluorescence; CHO-K1 hM5 cells; 0% DMSO wells, 100% maximal acetylcholine response; activation, % at 3 µM; 360,000 compounds, 0.19% hits;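 active means activation above the run's mean over test compounds plus 3 SD, cut at about 23% in these data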;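 further: signal is peak over basal fluorescence ratio across the kinetic read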
Target sequence (P08912 whole entry, looked up): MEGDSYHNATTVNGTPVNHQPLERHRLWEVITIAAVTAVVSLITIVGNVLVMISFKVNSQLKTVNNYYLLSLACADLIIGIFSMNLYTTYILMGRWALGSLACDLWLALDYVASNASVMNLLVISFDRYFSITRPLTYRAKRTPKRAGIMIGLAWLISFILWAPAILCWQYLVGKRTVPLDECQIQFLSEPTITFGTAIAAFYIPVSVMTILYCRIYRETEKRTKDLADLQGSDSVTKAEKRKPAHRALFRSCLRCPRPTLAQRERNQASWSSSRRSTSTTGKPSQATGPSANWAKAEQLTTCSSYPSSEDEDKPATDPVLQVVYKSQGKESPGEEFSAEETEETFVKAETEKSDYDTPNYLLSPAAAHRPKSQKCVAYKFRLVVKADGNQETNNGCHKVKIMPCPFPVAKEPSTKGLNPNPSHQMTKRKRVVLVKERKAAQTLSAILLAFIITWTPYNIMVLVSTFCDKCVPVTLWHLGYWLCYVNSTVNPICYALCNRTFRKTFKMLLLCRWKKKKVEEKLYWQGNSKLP
M4 antag – human M4 muscarinic receptor antagonists, primary screen, CHO cells, Fluo-8 calcium fluorescence. Muscarinic acetylcholine receptor M4 (Homo sapiens), P08173. CHO-hM4 cells, ACh EC80. inhibition, % at 3 µM. 360,000 compounds, 0.73% hits;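 active means inhibition above its plate's cutoff, the mean inhibition of sample wells plus 3 SD, cut at about 27% in these data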
CHRM5 antagonist – human M5 muscarinic receptor antagonists, primary screen, CHO cells, Fluo-8 calcium fluorescence; Muscarinic acetylcholine receptor M5 (Homo sapiens), P08912; CHO-hM5 cells, ACh EC80; inhibition, % at 3 µM; 360,000 compounds, 0.59% hits; AID 624040, 2012;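 active means inhibition above a per-plate cutoff, the mean of that plate's test compounds plus 3 SD, cut at about 27% in these data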
CHRM4 PAM – human M4 muscarinic receptor positive allosteric modulators, primary screen, CHO-K1 cells, Fluo-8 calcium fluorescence; Muscarinic acetylcholine receptor M4 (Homo sapiens), P08173; activation, % at 3 µM; CHO-K1 hM4/Gqi5, ACh EC20; 0% = ACh EC20, 100% = maximal ACh; 360,000 compounds, 0.4% hits; AID 624126, 2012;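 active means activation above its plate's cutoff, the mean activation of sample wells plus 3 SD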
CHRM5 PAM – human M5 muscarinic receptor positive allosteric modulators, primary screen, CHO-K1 cells, Fluo-8 calcium fluorescence; Muscarinic acetylcholine receptor M5 (Homo sapiens), P08912; CHO-K1 hM5, ACh EC20 PAM; 0% = ACh EC20, 100% = ACh EC100; activation, % at 3 µM; 360,000 compounds, 0.3% hits; AID 624038, 2012;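 active means activation above the run cutoff, the mean activation of all test compounds plus 3 SD, cut at about 18% in these data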
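Assay system – human M5 receptor in CHO-K1 cells · Read-out – % activation, ACh-normalized · Technique – Fluo-8 calcium fluorescence · Dosing – single-point, 3 µM nominal · Incubation – Fluo-8 loading 80 min at 37 °C plus 30 min room temperature · Repeats – singlicate, one well per test compound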
Numbers stand for hits; . = inactive. Most compounds without a hit are left out; they make up all but 1.8% or so of the library.

SMILES	M4 ag	M5 ag	M4 antag	CHRM5 antagonist	CHRM4 PAM	CHRM5 PAM
O=C1c2cccc3c(O)ccc(c23)C(=O)N1c1ccc(Cl)cc1	74.7	32.7	.	.	.	.
CC1CN(S(=O)(=O)c2ccccc2)C(C)N1C(=O)N1CCOCC1 (centres undefined)	.	.	.	.	.	.
C[C@H]1COc2cccc(N3CCC[C@H]3CO)c2S(=O)(=O)N1	.	.	.	.	.	.
CSc1nncc(-c2ccc(F)c(F)c2)n1	.	.	.	.	.	.
CCOc1ccc(Nc2cc(C)nc3c(C)cccc23)cc1	.	.	.	.	.	19.8
CCc1nnc(NC(=O)CN2CCN(Cc3ccccc3Cl)CC2)s1	.	.	.	.	.	.
NC(=O)C1CCN(Cc2ccc(OCc3ccccc3)cc2)CC1	.	.	.	.	.	.
COc1ccc(N(CC(=O)NCc2ccc(Cl)cc2)S(=O)(=O)c2c(C)n[nH]c2C)cc1	.	.	.	29.6	.	.
Cc1ccc(Nc2ncc3c(n2)CC(c2ccco2)CC3=O)c(C)c1 (centres undefined)	.	.	.	.	29	.
CCn1c(C)cc2c(c1=O)C(c1ccc3c(c1)OCO3)C(C#N)=C(N)O2 (centres undefined)	.	.	29.9	.	.	.
O=c1[nH]c2cc(F)ccc2c2ccc(F)cc12	.	.	.	.	.	19.1
CN1CCN(c2ncnc3c2ncn3[C@H]2CN(Cc3ccc(C(=O)O)cc3)C[C@@H](CO)O2)CC1	.	.	.	.	18.3	.
COC(=O)C[C@H]1C=C[C@@H](NC(=O)C2CC2)[C@@H](CO)O1	.	.	.	.	.	20.4
Cc1ccc2nc(CNC(=O)C3CCC(=O)N(Cc4ccccc4F)C3)cn2c1 (centres undefined)	.	.	.	.	.	.
c1ccc2c(c1)OCC(CNCC1COc3ccccc3O1)O2 (centres undefined)	.	.	.	.	.	.
Cc1c(CCOC(=O)C23CC4CC(CC(C4)C2)C3)sc[n+]1Cc1ccccc1	.	.	.	.	.	.
O=C(c1ccccc1)C1N=NCC1c1ccc(Cl)cc1 (centres undefined)	.	27	.	33	.	.
Cc1ccc(C(=O)NCC(=O)NCC(=O)OCc2ccc(Oc3ccc([N+](=O)[O-])cc3)cc2)cc1	.	.	.	30.8	.	.
O=C(CSc1nnc(Nc2ccccc2)s1)NCC1CCCO1 (centres undefined)	.	.	.	.	.	.
COc1cccc(C2SCC(=O)N2c2ccc(Br)cc2)c1OC (centres undefined)	.	.	66	35	.	.
COc1cccc(OC)c1C(=O)NNS(=O)(=O)c1ccc2ccccc2c1	.	.	.	.	.	.
CSC(=S)N/N=C/c1ccc(N(C)C)cc1	.	.	.	.	.	.
O=[N+]([O-])c1cccc(NC(=S)N2CCN(c3ccccn3)CC2)c1	.	.	.	.	.	.
O=C(NC(=S)NCc1cccnc1)c1cc(Br)ccc1Cl	.	.	.	.	.	22
Cc1cc(C(=O)N(C)Cc2c(F)cccc2Cl)c2ccccc2n1	.	.	.	.	.	.
SMILES	M4 ag	M5 ag	M4 antag	CHRM5 antagonist	CHRM4 PAM	CHRM5 PAM
O=C(N/N=C/c1ccc(-c2ccc(Cl)c(C(=O)O)c2)o1)c1cc2c(ccc3ccccc32)o1	.	.	27	.	.	.
O=C(COc1ccc(Br)cc1Cl)NNC(=O)c1ccccc1	.	.	.	.	.	.
CCN(C(=O)COC(=O)Cc1c[nH]c2ccccc12)C1CCS(=O)(=O)C1 (centres undefined)	.	.	.	.	19	.
CCOC(=O)/C(=C\c1ccccc1)NC(=O)c1ccccc1	.	.	.	.	.	19
O=C(NCCCN1CCOCC1)c1ccc2c(c1)N(Cc1c(F)cccc1Cl)C(=O)CS2	.	.	58	.	.	.
C[C@@H]1CN([C@@H](C)CO)C(=O)c2cc(NC(=O)C3CC3)ccc2O[C@@H]1CN(C)Cc1ccc(Cl)c(Cl)c1	.	.	.	.	.	.
COc1cc(F)ccc1-c1csc(C(NC(C)=O)c2ccc(F)c(F)c2)n1 (centres undefined)	.	.	.	.	.	.
COc1ccc(C(=O)N2CCN(c3nc(C4CC4)nc4sc(C)c(C)c34)CC2)cc1	.	.	.	.	20.3	.
O=c1c2ccccc2nnn1CCc1ccccc1	.	.	.	.	.	.
Cc1sc(NC(=O)c2ccco2)nc1-c1ccc2c(c1)CC(C)N2C(=O)C1CC1 (centres undefined)	.	.	32.2	.	.	.
Cc1ccc(Cl)cc1N1CCN(C(=O)CSc2nnc3n2C(C)(C)Cc2ccccc2-3)CC1	.	.	33	41	.	.
COC(=O)c1cccc(CC2(C)C(=O)Nc3ccc(OC(F)(F)F)cc32)c1 (centres undefined)	.	.	.	.	.	.
Nc1c(Br)cc2oc(-c3ccccc3)nc2c1Br	.	.	.	.	.	.
COc1ccc(N(Cc2nnc3n2CCCCC3)C(=O)Nc2ccccc2)cc1	.	.	.	.	.	.
CCn1nc(Cc2cccc3ccccc23)c(C#N)c1N	.	.	.	.	.	.
Cc1cc(C)c(OCC(=O)Nc2ccccc2N2CCCCC2)c(C)c1	.	.	.	.	.	.
Cc1cnc(CNC(=O)c2ccc(OC3CCN(C(=O)C4CC4)CC3)cc2)cn1	.	.	.	.	.	23.2
COc1cc(/C=C2\SC(=Nc3ccccc3)N(CCc3c[nH]c4ccccc34)C2=O)ccc1OC(C)C(=O)O (centres undefined)	.	.	.	.	.	.
COc1ccccc1C(CNC(=O)c1cccc(S(=O)(=O)N2CCCc3ccccc32)c1)N(C)C (centres undefined)	.	.	.	67	.	.
O=[N+]([O-])c1cccc(-c2cc3cccc[n+]3cc2-c2cccc([N+](=O)[O-])c2)c1	.	.	.	.	.	.
